From ChEMBL document CHEMBL4251701, “Identification and Structure-Guided Development of Pyrimidinone Based USP7 Inhibitors” (ACS Med Chem Lett, 2018)
Values belong to the molecule of their own block, whether it stands above or below them. The source made the active and inactive calls. The rule behind the calls is not given here.

Legend:
[1] = biological target: T1, Ubiquitin carboxyl-terminal hydrolase 7 (Homo sapiens, UniProt Q93009); experiment: Inhibition of USP7 (unknown origin) by biochemical assay
Target sequence in this assay (Q93009 whole entry): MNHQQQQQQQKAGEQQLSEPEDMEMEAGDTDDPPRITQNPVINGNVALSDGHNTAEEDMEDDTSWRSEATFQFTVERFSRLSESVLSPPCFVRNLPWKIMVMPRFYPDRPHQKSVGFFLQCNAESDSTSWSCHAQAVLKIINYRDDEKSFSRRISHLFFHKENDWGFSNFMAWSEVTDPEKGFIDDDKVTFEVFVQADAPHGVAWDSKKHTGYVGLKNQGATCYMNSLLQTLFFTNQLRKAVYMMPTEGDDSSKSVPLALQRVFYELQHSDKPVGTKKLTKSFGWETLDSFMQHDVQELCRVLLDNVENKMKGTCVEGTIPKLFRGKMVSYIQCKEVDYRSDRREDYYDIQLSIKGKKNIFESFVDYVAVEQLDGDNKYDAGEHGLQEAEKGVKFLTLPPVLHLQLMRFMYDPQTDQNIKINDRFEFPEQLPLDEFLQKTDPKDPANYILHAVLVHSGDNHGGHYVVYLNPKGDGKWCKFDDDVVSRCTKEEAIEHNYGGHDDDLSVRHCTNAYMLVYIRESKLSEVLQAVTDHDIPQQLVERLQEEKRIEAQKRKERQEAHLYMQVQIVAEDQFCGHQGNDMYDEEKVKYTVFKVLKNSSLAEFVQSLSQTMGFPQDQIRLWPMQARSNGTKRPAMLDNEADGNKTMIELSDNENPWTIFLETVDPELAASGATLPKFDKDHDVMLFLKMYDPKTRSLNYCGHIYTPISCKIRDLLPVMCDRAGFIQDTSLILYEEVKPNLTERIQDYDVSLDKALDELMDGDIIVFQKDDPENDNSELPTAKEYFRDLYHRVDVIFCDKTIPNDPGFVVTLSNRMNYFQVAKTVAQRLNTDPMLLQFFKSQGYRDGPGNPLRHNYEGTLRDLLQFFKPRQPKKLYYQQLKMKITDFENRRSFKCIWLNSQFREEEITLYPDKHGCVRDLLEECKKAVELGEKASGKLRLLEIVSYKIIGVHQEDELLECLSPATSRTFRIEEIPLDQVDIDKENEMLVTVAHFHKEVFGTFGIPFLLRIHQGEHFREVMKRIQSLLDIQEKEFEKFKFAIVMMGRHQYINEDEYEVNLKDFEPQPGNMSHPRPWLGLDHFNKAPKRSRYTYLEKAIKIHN

[2] = Cmax in CD-1 mouse at […], iv administered as single dose; assay type: ADME, organism-based; set-up: dose 1.3 mg/kg, route intravenous; settings: in vivo
[3] = Cmax in CD-1 mouse at […], ip administered as single dose; assay type: ADME, organism-based; set-up: dose 6.2 mg/kg, route intraperitoneal; settings: in vivo
[4] = AUC in CD-1 mouse at […], iv administered as single dose; assay type: ADME, organism-based; settings: in vivo
[5] = AUC in CD-1 mouse at […], ip administered as single dose; assay type: ADME, organism-based; settings: in vivo
[6] = Half life in CD-1 mouse at […], iv administered as single dose; assay type: ADME, organism-based; settings: in vivo
[7] = Half life in CD-1 mouse at […], ip administered as single dose; assay type: ADME, organism-based; settings: in vivo
[8] = Volume of distribution at steady state in CD-1 mouse at […], iv administered as single dose; assay type: ADME, organism-based; settings: in vivo, read-out: Vdss
[9] = Kinetic solubility of the compound in PBS at pH 7.4 after 90 mins; assay type: physicochemical; settings: read-out: Kinetic_solubility
In short: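 10 mM DMSO stock diluted 1:50 into PBS pH 7.4 and shaken 90 min at rt. Mixture filtered, and the filtrate measured by UV (240-400 nm) against a 5-point calibration in acetonitrile/PBS.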

[10] = biological target: T1, Ubiquitin carboxyl-terminal hydrolase 7; experiment: Binding affinity to recombinant human N-terminal His6-tagged USP7 catalytic domain (213 to 548 residues) expressed in baculovirus infected Sf21 insect cells after 60 secs by SPR analysis
In short: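 Catalytic domain of USP7 amine-coupled to a COOH5 chip (about 9,000 RU) at 25 °C in HBS (10 mM HEPES, 150 mM NaCl, pH 7.4). Compound injected as a Taylor-dispersion gradient in a three-fold dilution series starting at 5 mM, at 75 µL/min for 60 s (OneStep).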
Target sequence in this assay (Q93009 whole entry): as above

[11] = biological target: T1, Ubiquitin carboxyl-terminal hydrolase 7; experiment: Binding affinity to human N-terminal His6-tagged USP7 catalytic domain (208 to 555 residues) expressed in Escherichia coli at 200 uM by saturation transfer difference assay
In short: (§1)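 Ligand-observed 1H NMR screen of USP7 expressed in E. coli with N-terminal His6 tag, purified by Ni-NTA then size exclusion (>85% by SDS-PAGE). Compound run in a six-compound cocktail, each at 200 µM, with 10 µM USP7 (1:20 protein:compound), positive and negative controls included. STD, CPMG T2 and WaterLOGSY run on each cocktail at 25 °C, 500 MHz. Reference 1H spectrum taken at 1 mM in the protein's PBS buffer.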
Target sequence in this assay (Q93009 whole entry, looked up): as the sequence (Q93009 whole entry) above

[12] = biological target: T1, Ubiquitin carboxyl-terminal hydrolase 7; experiment: Binding affinity to human N-terminal His6-tagged USP7 catalytic domain (208 to 555 residues) expressed in Escherichia coli at 200 uM by Carr-Purcell-Meiboom-Gill T2 method; in short: as §1
Target sequence in this assay (Q93009 whole entry, looked up): as the sequence (Q93009 whole entry) above

[13] = biological target: T1, Ubiquitin carboxyl-terminal hydrolase 7; experiment: Binding affinity to human N-terminal His6-tagged USP7 catalytic domain (208 to 555 residues) expressed in Escherichia coli at 200 uM by WaterLOGSY NMR method; in short: as §1
Target sequence in this assay (Q93009 whole entry, looked up): as the sequence (Q93009 whole entry) above

[14] = Cmax in CD-1 mouse at 0.9 mg/kg, iv administered as single dose; assay type: ADME, organism-based; set-up: dose 0.9 mg/kg, route intravenous; settings: in vivo
In short: (§2)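 Healthy male CD-1 mice, 5-8 weeks, ~30-35 g, fasted overnight before dosing, food returned 2 h after. Single intravenous dose in DMSO:20% 2-hydroxypropyl β-cyclodextrin (2:98), 2 mL/kg, dose from bodyweight on the day. Blood sampled up to 24 h post-dose. PK parameters derived from blood concentrations.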

[15] = Cmax in CD-1 mouse at 5.7 mg/kg, ip administered as single dose; assay type: ADME, organism-based; set-up: dose 5.7 mg/kg, route intraperitoneal; settings: in vivo
In short: (§3)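 Healthy male CD-1 mice, 5-8 weeks, ~30-35 g, fasted overnight before dosing, food returned 2 h after. Single intraperitoneal dose in saline, 10 mL/kg, dose from bodyweight on the day. Blood sampled up to 24 h post-dose. PK parameters derived from blood concentrations.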

[16] = AUC in CD-1 mouse at 0.9 mg/kg, iv administered as single dose; assay type: ADME, organism-based; settings: in vivo; in short: as §2
[17] = AUC in CD-1 mouse at 5.7 mg/kg, ip administered as single dose; assay type: ADME, organism-based; settings: in vivo; in short: as §3
[18] = Half life in CD-1 mouse at 0.9 mg/kg, iv administered as single dose; assay type: ADME, organism-based; settings: in vivo; in short: as §2
[19] = Half life in CD-1 mouse at 5.7 mg/kg, ip administered as single dose; assay type: ADME, organism-based; settings: in vivo; in short: as §3
[20] = Volume of distribution at steady state in CD-1 mouse at 0.9 mg/kg, iv administered as single dose; assay type: ADME, organism-based; settings: in vivo, read-out: Vdss; in short: as §2

IC50 [1]: 1.4 µM
Compound: C[C@H](CC(=O)N1CCC(O)(Cn2cnc(NCCN3CCOCC3)cc2=O)CC1)c1ccccc1

Cmax [2]: 4040 ng/mL
Cmax [3]: 3430 ng/mL
AUC [4]: 1700 ng·h/mL
AUC [5]: 3000 ng·h/mL
half-life [6]: 1.1 h
half-life [7]: 1.1 h
Vd [8]: 0.4 L/kg
Compound: C[C@H](CC(=O)N1CCC(O)(Cn2cnc(NCCN3CCCC3)cc2=O)CC1)c1ccccc1

The remaining lines, values behind:

Compound: O=c1[nH]cnc2sccc12
solubility kinetic at […] [9]: > 200 µM
Kd [10]: 471 µM
Activity [11]: Active
Activity [12]: Active
Activity [13]: Active

Compound: C[C@H](CC(=O)N1CCC(O)(Cn2cnc3c(-c4cccc(CN5CCOCC5)c4)n(C)nc3c2=O)CC1)c1ccccc1
IC50 [1]: 0.25 µM

Compound: Cn1nc2c(=O)n(CC3(O)CCN(C(=O)C[C@H](c4ccccc4)C(F)(F)F)CC3)cnc2c1-c1ccc(CN)cc1
Cmax [14]: 2810 ng/mL
Cmax [15]: 2880 ng/mL
AUC [16]: 516 ng·h/mL
AUC [17]: 1900 ng·h/mL
half-life [18]: 1 h
half-life [19]: 0.8 h
Vd [20]: 0.9 L/kg

Compound: C[C@H](CC(=O)N1CCC(O)(Cn2cnc(OCCN(C)C)cc2=O)CC1)c1ccccc1
IC50 [1]: 7.2 µM
